The list is not random: actives were taken first. Their share in the collection is about 3%.
Insulin prom inh: inhibitors of insulin promoter-driven GFP, primary screen, imaging, TRM-6 cells (human fetal islet line), eGFP reporter, cell count; AID 1273, 2008; reporter expression induced with tamoxifen; actives 0.9% (n = 130,000); inhibition, % at 2 µM;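 active = inhibition above the mean plus 3 SD, with well images judged a real hit on visual review, cut at about 60% in these data, passing the limit was not always enough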
Insulin prom up: insulin promoter activators in MIN6 cells, imaging, high-content screening, mouse beta cells | AID 1625, 2009 | actives 0.3% (n = 190,000) | z-score at 5 µM | MIN6 insulin promoter-GFP reporter; hits give high values;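 active = z-score above 3 at 5 µM with at least 500 cells counted in the well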
Yeast lifespan up: compounds extending yeast replicative lifespan, primary screen, S. cerevisiae, OD615; AID 775, 2007; actives 0.68% (n = 130,000); S. cerevisiae growth with nicotinamide; deaD strain in restrictive glucose medium; inhibition of the nicotinamide effect, % at 10 µM;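 active = inhibition above a set limit, placed 3 SD over the median of all compounds, cut at about 26% in these data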;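 note: 0% = nicotinamide-treated wells and 100% = cells grown without nicotinamide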
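Test system – modified budding yeast, DeaD strain · Compound – single dose 10 µM compound, 0.25% DMSO · Times – culture preincubation 4 h, compound exposure 48 h, both 30 °C · Detection – optical density (absorbance) at 615 nm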
RAM inhibit: inhibitors of the yeast RAM network, primary screen, dse1pr::URA3 reporter, 5-FOA selection; S. cerevisiae dse1pr::URA3 reporter, 5-FOA growth OD615, 2 d; analog-sensitive cbk1-as2 kinase mutant strain; AID 868, 2007; actives 1.8% (n = 190,000); inhibition, % at 50 µM;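 active = inhibition above a set limit, 3 SD over mean compound inhibition, cut at about 8.4% in these data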;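 note: 0% = DMSO-only wells with no growth and 100% = 10 µM 1-NA-PP1 full growth; inhibition rescues growth on 5-FOA so higher OD means more RAM inhibition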
Yeast growth inh: growth inhibitors of yeast BB579 in restrictive medium, primary screen, yeast lifespan-shortening project, S. cerevisiae. OD615, 48 h. inhibition, % at 10 µM. actives 0.51% (n = 140,000). AID 804, 2007;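 active = inhibition above a set limit, 3 SD over the mean compound inhibition, cut at about 44% in these data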
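controls = amphotericin B 10 µg/mL, positive | assay system = DeaD yeast strain BB579 | schedule = 48 h compound exposure at 30 °C after 4 h preincubation | detection = OD615 turbidity measurement | medium = restrictive CSMM-D medium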
* hit, by the source's call; i = inactive; / = not tested or not shown.

SMILES	Insulin prom inh	Insulin prom up	Yeast lifespan up	RAM inhibit	Yeast growth inh
Cc1c(/C=C/C(=O)c2ccc(Cl)s2)cnn1C	75*	/	/	2	-28
CCOC(=O)c1cc(C#N)c(SCc2ccc(C#N)cc2)nc1C	44	/	-10	10*	-14
CCc1cc2c3c(c1)C(C)CC(C)(C)N3C(=O)C2=O (stereo not given)	13	-0.28	28*	0	-25
Cc1ccc(S(=O)(=O)n2nc(OC(=O)c3ccco3)cc2N)cc1	/	/	12	2	-30
CCS(=O)(=O)N1CCC(C(=O)c2ccc(Cl)cc2)CC1	-52	-0.12	/	0	-38
O=C(Nc1ccccc1)N1N=C(c2ccc(F)cc2)CC1c1ccc(F)cc1 (stereo not given)	62	-1.3	2	9.6*	-7
c1ccc(C2NCCn3cccc32)cc1 (stereo not given)	-3	-0.08	-11	1	-18
Cc1ccc(C(=O)NC(=S)Nc2ccc(Oc3ccc(Cl)cc3)cc2)cc1	-97	-0.22	1	6	-10
COc1ccc(OCC(=O)Nc2ccccc2C(=O)NC(C)C)cc1	/	0.16	/	0	/
CCOC(=O)COc1ccccc1/C=C\[N+](=O)[O-]	53	-0.32	44*	-1	35
CCOC(=O)c1c(NC(=S)Nc2ccccc2)sc(C)c1C	46	-0.15	/	9.6*	-9
CCN(CC)c1nc2ccccc2[nH]1	72*	-0.32	6	0	-22
CC(=O)c1ccc(N2CCN(C(=O)C3CCCN(S(=O)(=O)c4c(C)[nH]c(=O)[nH]c4=O)C3)CC2)cc1 (stereo not given)	48	-0.03	/	3	/
CCOc1ccc(Br)cc1CC(=O)O	81*	/	-2	1	-6
CC(C)(C)NC(=O)C(c1ccncc1)N(Cc1ccc(F)cc1)C(=O)c1ccc(-c2ccccc2)[nH]1 (stereo not given)	29	-0.48	/	1	/
O=C(NC(=S)NCC1CCCO1)c1ccc(Cl)cc1 (stereo not given)	-22	-0.03	-9	-1	-4
CCN(CC)CC(O)Cn1c2ccccc2c2ccccc21 (stereo not given)	-79	0.37	-1	1	-21
O=C(NCc1ccco1)c1cccc2c1C(=O)N(C1CCCCC1)C2	/	-0.25	0	3	-38
CC(Nc1nc(N2CCNCC2)nc2ccccc12)c1ccccc1 (stereo not given)	27	-1.4	/	-1	/
COc1cccc(-n2cnc3sc(C)c(C)c3c2=O)c1	-11	0.09	0	3	-34
CCCN(CCC)S(=O)(=O)c1ccc(C(=O)OCCN2C(=O)c3cccc4c(N5CCOCC5)ccc(c34)C2=O)cc1	-89	6.2*	6	7	-25
Cc1ccc(C(=O)C2C(=O)c3ccccc3C2=O)cc1	-34	-1.2	69*	-1	-44
C=CC(=O)N1C/C=C\C(c2ccc(OC)cc2)N(Cc2ccc(F)cc2)C(=O)C1 (stereo not given)	/	0.49	/	/	/
c1cnc2c(C3NCCc4c3[nH]c3ccccc43)cccc2c1 (stereo not given)	/	-0.51	/	0	/
COc1ccc(/C=C/C=C2\N=C(SC)SC2=O)cc1	25	0	5	11*	-47
SMILES	Insulin prom inh	Insulin prom up	Yeast lifespan up	RAM inhibit	Yeast growth inh
O=c1[nH]c(SCc2ccc(Cl)cc2)nc2ccccc12	/	0.26	/	5	/
O=C(O)CC12CC3CC(C1)CC(n1cncn1)(C3)C2	0	-0.4	/	2	/
c1cncc(CSc2nnc3ccc(-c4ccco4)nn23)c1	/	0.55	/	0	/
COCn1c(-c2ccc(OC)cc2)nc2ccccc21	92*	0.07	/	0	-55
CN(Cc1nc(-c2cnccn2)no1)Cc1n[nH]c2c1CCCC2	10	-0.32	/	3	/
O=c1c(-c2nnc(SCc3ccc(Cl)cc3)o2)cccn1Cc1ccccc1	-36	/	6	6	-98
CN(C)c1ccc(-c2nn3c(-c4ccc(Cl)cc4)nnc3s2)cc1	19	0.71	-5	2	-32
COc1cc(OC)c(OC)cc1/C=C/C(=O)c1ccc(NS(=O)(=O)c2ccc(C)cc2)cc1	-37	1	4	9.9*	-43
COC1=C(N)C(=O)c2nc(-c3nc(C(=O)O)c(C)c(-c4ccc(OC)c(OC)c4O)c3N)ccc2C1=O	-376	/	-7	2	97*
COc1ccc(OC)c(NC(=O)C(=S)NC2CCCCC2)c1	-71	-1.4	/	8.7*	/
CCC(=O)n1nc(NCc2ccccc2OC)nc1NCc1ccccc1OC	50	-0.45	-4	9.2*	-78
CC(NC(=O)/C(C#N)=C1\N=C(NC(=O)c2ccco2)c2ccccc21)c1ccccc1 (stereo not given)	/	3.7*	/	/	/

Assay outcomes from PubChem.
